APOBEC3A inh = APOBEC3A ssDNA deaminase inhibitors, primary screen, selectivity assay for APOBEC3G inhibitor project, biochemical, FAM/TAMRA oligo cleavage fluorescence; recombinant A3A, FAM/TAMRA ssDNA deamination fluorescence; 330,000 compounds, 0.41% hits; inhibition, % at 20 µM; DNA dC->dU-editing enzyme APOBEC-3A (Homo sapiens), P31941;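 active means at least 40% inhibition at 20 µM here, with at most 30% in a related deaminase screen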
Target sequence (P31941 whole entry, looked up): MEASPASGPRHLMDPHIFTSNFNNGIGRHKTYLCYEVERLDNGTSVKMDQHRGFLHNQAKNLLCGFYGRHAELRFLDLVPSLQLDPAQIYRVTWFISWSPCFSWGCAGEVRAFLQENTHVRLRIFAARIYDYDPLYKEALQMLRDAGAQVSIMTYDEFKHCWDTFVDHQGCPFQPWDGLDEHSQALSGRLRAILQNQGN
UCH37 inh = inhibitors of human UCH37 deubiquitinase, primary screen, biochemical, Ub-AMC cleavage, fluorescence; Ubiquitin carboxyl-terminal hydrolase isozyme L5 (Homo sapiens), Q9Y5K5; inhibition, % (test concentration not listed); purified proteasome/UCH37; 330,000 compounds, 0.33% hits;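 active means mean inhibition over replicate wells above about 20%, limit read from the data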
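assay system = human UCH37 enzyme supplied as purified proteasome complex | amount = proteasome at 0.15 nM in the dispensed enzyme solution | schedule = 30 min compound-proteasome preincubation then 25 min substrate reaction, room temperature | measured by = fluorescence, ex 355 nm, em 460 nm | benchmarks = no-proteasome wells (full inhibition) and compound-free wells (no inhibition)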
A3G deaminase = APOBEC3G DNA deaminase inhibitors, primary screen, biochemical, fluorescence, single-stranded DNA substrate, uHTS | DNA dC->dU-editing enzyme APOBEC-3G (Homo sapiens), Q9HC16 | recombinant A3G, ssDNA deamination FAM/TAMRA fluorescence | 330,000 compounds, 0.28% hits | AID 493012, 2011 | inhibition, % at 20 µM;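 active means inhibition of at least 40% at 20 µM, with no more than 30% in the related APOBEC3A deaminase screen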
Target sequence (Q9HC16 whole entry, looked up): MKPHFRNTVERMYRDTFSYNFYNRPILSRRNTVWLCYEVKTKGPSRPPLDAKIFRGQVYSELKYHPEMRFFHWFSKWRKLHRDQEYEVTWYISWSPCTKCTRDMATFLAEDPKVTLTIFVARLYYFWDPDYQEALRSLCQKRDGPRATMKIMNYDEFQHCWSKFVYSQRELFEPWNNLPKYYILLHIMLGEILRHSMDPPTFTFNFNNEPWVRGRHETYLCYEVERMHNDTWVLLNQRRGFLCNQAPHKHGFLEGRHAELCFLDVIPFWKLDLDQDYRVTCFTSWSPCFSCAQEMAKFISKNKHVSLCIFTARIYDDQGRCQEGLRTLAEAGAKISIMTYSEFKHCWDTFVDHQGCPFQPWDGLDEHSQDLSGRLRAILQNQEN
GASC-1 inh = inhibitors of GASC-1 histone demethylase, primary screen, biochemical, fluorescence, DELFIA europium; Lysine-specific demethylase 4C (Homo sapiens), Q9H3R0; GST-JMJD2C(1-420) H3K9me3 demethylation; inhibition, % at 2.35 µM; 330,000 compounds, 0.069% hits;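 active means more than half of a compound's replicate wells show inhibition beyond 50%, single wells judged on their own value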;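 further: signal counts dimethyl H3K9 product captured on neutravidin plate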
A3A conf = APOBEC3A deaminase inhibitors, retest, confirmation, selectivity assay for APOBEC3G inhibitor project, biochemical, single concentration, fluorescence readout. shares compounds with APOBEC3A inh. recombinant A3A, ssDNA deaminase UDG fluorescence assay. inhibition, % at 20 µM. 1,400 compounds, 63% hits. AID 493151, 2011;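 active means inhibition reaching a set limit, 80% of the first screen's cutoff, at 20 µM in any replicate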
UDG ctr A3A = E. coli UDG inhibitors, confirmation, counter-screen for APOBEC3A inhibitor project, biochemical, single concentration, fluorescence, FAM/TAMRA oligo. shares compounds with APOBEC3A inh. UDG counterscreen, FAM/TAMRA uracil oligo fluorescence. inhibition, % at 20 µM. 1,000 tested, under 10 active. AID 504714, 2011; call rule not given here
Large screens that a line does not name were inactive (follow-up assays come after a bar, where shown). Sampled rows, rich in hits. Any-hit rate of the full collection: about 0.97%.

CCn1c(=O)c(C(=O)CN2CCN(S(=O)(=O)c3ccc(C)cc3C)CC2)c(N)n(Cc2ccccc2)c1=O	APOBEC3A inh 44 | A3A conf inactive
CC1=NN(c2ccc(C)cc2)C(=O)/C1=C\C=C\c1ccccc1	none
CCCCC[n+]1cccc2c3ccccc3ccc21	APOBEC3A inh 55 | A3A conf 72 | UDG ctr A3A inactive
CCCC(=O)NCCCc1nc2ccccc2n1CC	none
CCc1nc(CNC(=O)c2cc(OC)c(OC)c(OC)c2)no1	APOBEC3A inh 48 | A3A conf 73 | UDG ctr A3A inactive
CC[n+]1ccc2cc(OC)c(OC)cc2c1Cc1ccc(OC)c(OC)c1	APOBEC3A inh 69 (no result: UCH37 inh) | A3A conf 43
CCC[n+]1c2ccccc2cc2ccccc21	APOBEC3A inh 47 (no result: UCH37 inh) | A3A conf 42 | UDG ctr A3A inactive
Cc1ccc2c(c1)C1CN(C)CCC1N2C(=O)COc1ccc(N(C)C(=O)C(C)(C)C)cc1 (stereo not given)	none
COc1cccc2sc(Nc3nc(-c4cc5ccccc5oc4=O)cs3)nc12	none (no result: APOBEC3A inh, A3G deaminase)
CCOC(=O)CC1(C)OCC(C[N+]2(C)CCCCC2)O1 (stereo not given)	APOBEC3A inh 78 | A3A conf 81 | UDG ctr A3A inactive
Cc1cc(C=Nn2cnnc2)c(C)n1-c1cccc(C(=O)O)c1	none (no result: APOBEC3A inh, A3G deaminase, GASC-1 inh)
COc1ccccc1/C=C/C=NNC(=O)Cc1cccs1	none (no result: APOBEC3A inh, A3G deaminase, GASC-1 inh)
O=C1C(Cl)=C(Nc2ccccc2)C(=O)c2ccccc21	none (no result: APOBEC3A inh, A3G deaminase)
C[n+]1ccccc1/C=C/c1ccc2ncccc2c1	APOBEC3A inh 75 | A3A conf 75 | UDG ctr A3A inactive
COc1ccc(-n2c(SCC(=O)N3CCOCC3)nc(O)cc2=O)cc1	none
O=C(C1=C[C@H](c2coc3ccccc3c2=O)C[C@H](OCCCCO)O1)N1CCN(Cc2ccccc2)CC1	APOBEC3A inh 76 | A3A conf inactive | UDG ctr A3A inactive
CO[C@@]1(NC(=O)C2SC(=C(C(N)=O)C(=O)O)S2)C(=O)N2C(C(=O)O)=C(CSc3nnnn3C)CS[C@@H]21 (stereo not given in full)	APOBEC3A inh 50 (no result: GASC-1 inh) | A3A conf 43 | UDG ctr A3A inactive
COCCN(C(=O)c1cc(-c2ccco2)nc2ccccc12)c1c(N)n(Cc2ccccc2)c(=O)[nH]c1=O	APOBEC3A inh 46 (no result: UCH37 inh) | A3A conf 32 | UDG ctr A3A inactive
Cc1[nH]c2ccccc2c1C=NNC(=O)CNC(=O)c1ccc2c(c1)OCO2	none (no result: APOBEC3A inh, A3G deaminase, GASC-1 inh)
C[n+]1ccccc1/C=C/c1ccc(F)c(F)c1	APOBEC3A inh 53 | A3A conf 55
CCC(=O)/C=C1/Sc2ccc(OC)cc2N1CC	none
C[n+]1ccccc1/C=C/c1ccccc1Cl	APOBEC3A inh 81 (no result: UCH37 inh) | A3A conf 67 | UDG ctr A3A inactive
CCN1CCN(c2ccc(S(=O)(=O)N3CCCCC3)cc2NC(=O)/C=C/c2ccc([N+](=O)[O-])cc2)CC1	APOBEC3A inh 40 | A3A conf inactive
CCOC(=O)C1=C(C)n2c(sc(=C3C(=O)Nc4ccccc43)c2=O)=NC1c1ccc(OC)cc1 (stereo not given)	none (no result: APOBEC3A inh, A3G deaminase, GASC-1 inh)
C=CCNC(=S)NN=C(C)c1cccnc1	none (no result: APOBEC3A inh, A3G deaminase, GASC-1 inh)
C=CCn1c(CCCNC(=O)CCC)nc2ccccc21	APOBEC3A inh 47 | A3A conf inactive | UDG ctr A3A inactive
COCCNC(=O)c1onc(CSc2cccc(OC)c2)c1C(=O)O	none
CC[n+]1ccccc1/C=C/Nc1ccccc1	APOBEC3A inh 61 | A3A conf 70 | UDG ctr A3A inactive
CCn1c2ccccc2c(=O)c2ccccc21	APOBEC3A inh 64 | A3A conf inactive
Nc1nnn(CC(=O)NN=Cc2cccc(Cl)c2)n1	none (no result: APOBEC3A inh, A3G deaminase, GASC-1 inh)
CCOC(=O)c1ccccc1NC(=O)COC(=O)C1CC(=O)N(c2ccc3c(c2)OCCO3)C1 (stereo not given)	none
O=C1NC(=S)SC1=C1CCCC1	APOBEC3A inh 62 (no result: UCH37 inh) | A3A conf 58 | UDG ctr A3A inactive
CCCC[n+]1c2ccccc2cc2ccccc21	APOBEC3A inh 55 (no result: UCH37 inh) | A3A conf 48 | UDG ctr A3A inactive
CCCCn1c(N)c(N(CCOC)C(=O)c2cc(-c3ccc(OC)c(OC)c3)nc3ccccc23)c(=O)[nH]c1=O	APOBEC3A inh 52 | A3A conf 40 | UDG ctr A3A inactive
CC(=O)Nc1ccc(NC(=O)C(C)OC(=O)c2cccc(S(=O)(=O)N3CCCCC3)c2)cc1 (stereo not given)	none
CCc1ccccc1NC(=O)c1cc2ncc(Br)cn2n1	APOBEC3A inh 41 | A3A conf inactive | UDG ctr A3A inactive
CCN1CCN(c2ccc(S(=O)(=O)N3CCCCC3)cc2NC(=O)/C=C/c2ccc(F)cc2)CC1	APOBEC3A inh 61 | A3A conf 64 | UDG ctr A3A inactive
COC(=O)C1=C(C)N(CC2CC2)C(=NCCN2CCOCC2)N[C@H]1c1ccccc1	APOBEC3A inh 71 | A3A conf 68 | UDG ctr A3A inactive
COC(=O)c1ccc(Cn2nc(C)c([N+](=O)[O-])c2C)o1	none
O=C(NC1CCCc2ccccc21)c1ccccc1 (stereo not given)	none
O=C(CSCc1ccccc1)NN=Cc1cc2c(cc1Br)OCO2	none (no result: APOBEC3A inh, A3G deaminase, GASC-1 inh)
Cn1c(=O)c(C(=O)COC(=O)c2cc(-c3ccco3)nc3ccccc23)c(N)n(CC2CC2)c1=O	APOBEC3A inh 47 (no result: UCH37 inh) | A3A conf 32
O=C(/C=C/c1ccco1)OCC(=O)N1CCCCC1	APOBEC3A inh 49 | A3A conf 38 | UDG ctr A3A inactive
O=C(CSc1nnnn1-c1ccccc1)N1CCc2ccccc21	APOBEC3A inh 41 | A3A conf 62 | UDG ctr A3A inactive
COc1ccc(C=NOCC(=O)Nc2nc3ccccc3s2)cc1OC	none (no result: APOBEC3A inh, A3G deaminase, GASC-1 inh)
Cc1ccccc1OCC(=O)NN=Cc1cccc2cccnc12	none (no result: APOBEC3A inh, A3G deaminase, GASC-1 inh)
CC1=Nc2cc([N+](=O)[O-])ccc2NC(C)(C)C1	none
Oc1ccc2ccccc2c1C=Nc1nccs1	none (no result: APOBEC3A inh, A3G deaminase, GASC-1 inh)
O=C(NN=C1CCc2ccccc21)c1ccc(O)cc1	none (no result: APOBEC3A inh, A3G deaminase, GASC-1 inh)
CC(CC(=O)Nc1cccc(S(=O)(=O)N2CCCCC2)c1)c1ccccc1 (stereo not given)	APOBEC3A inh 40 | A3A conf inactive
O=c1c2ccccc2ncn1N=Cc1ccccc1	none (no result: APOBEC3A inh, A3G deaminase, GASC-1 inh)
Cc1ccccc1/C=C/c1cccc[n+]1C	APOBEC3A inh 84 | A3A conf 69 | UDG ctr A3A inactive

High-throughput results: PubChem, several laboratories
